Experimental data published in ChEMBL document CHEMBL1146951, “Structure-guided identification of novel VEGFR-2 kinase inhibitors via solution phase parallel synthesis” (Bioorg Med Chem Lett, 2006).
Calls of active or inactive are those of the source. No cut-off for these calls is given here.

What was measured:
[1] = target: T1, Vascular endothelial growth factor receptor 2 (Homo sapiens, UniProt P35968); test: Inhibition of VEGFR2 at 1 uM
Summary of the method: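 Kinase activity of baculovirus-expressed human VEGFR2 enzyme.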

[2] = target: High affinity nerve growth factor receptor (Homo sapiens) (UniProt P04629); test: Inhibition of TrkA at 1 uM
[3] = target: Protein kinase C (PKC) (Homo sapiens) (UniProt O94806+P41743+P17252+P05129+Q05655+P05771+Q05513+Q02156+P24723+Q15139+Q04759); test: Inhibition of PKC at 1 uM; format: protein assay
SVR = test: Antitumor efficacy against SVR cells in nude mice at 30 mg/kg, po; format: functional, organism-based; parameters: dose 30 mg/kg; conditions: Mus musculus
Summary of the method: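 SVR murine angiosarcoma cells implanted in the right flank of female athymic nude mice. On day 5 post-implantation, once tumors were palpable, mice were randomized (n = 8–10). Dosing was 30 mg/kg/dose orally twice a day for 10 days in Tween:PG 1:1 vehicle. Tumor growth was compared with vehicle-treated controls.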

[4] = target: Cyclin-dependent kinase 1/cyclin B1 (Homo sapiens, UniProt P06493); test: Inhibition of CDK1/CyclinB1; format: protein-complex assay
[5] = target: T1, Vascular endothelial growth factor receptor 2; test: Inhibition of VEGFR2
[6] = target: T2, Vascular endothelial growth factor receptor (Homo sapiens) (UniProt P17948+P35916+P35968); test: Inhibition of microvessel growth in rat aortic ring at 40 nM; format: functional, tissue-based; conditions: Aorta, target entry is the homologue from another species
Summary of the method: (§1)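 Rat aortic ring explants were cultured in serum-free collagen gel in serum-free MCDB 131 medium without exogenous VEGF. Microvessel sprouting was scored at peak growth (day 8) as percent inhibition relative to untreated controls. n = 8 replicates per concentration; inter-assay variability <10%. Statistics by Student Newman–Keuls test.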

[7] = target: T2, Vascular endothelial growth factor receptor (Homo sapiens); test: Inhibition of microvessel growth in rat aortic ring at 400 nM; format: functional, tissue-based; conditions: Aorta, target entry is the homologue from another species; summary of the method: as §1
[8] = target: Vascular endothelial growth factor receptor 3 (Homo sapiens) (UniProt P35916); test: Inhibition of VEGFR3 at 300 nM
[9] = target: Vascular endothelial growth factor receptor 1 (Homo sapiens) (UniProt P17948); test: Inhibition of VEGFR1 at 300 nM
[10] = target: T2, Vascular endothelial growth factor receptor (Homo sapiens); test: Inhibition of microvessel growth in rat aortic ring at 100 nM; format: functional, tissue-based; conditions: Aorta, target entry is the homologue from another species; summary of the method: as §1
[11] = target: T2, Vascular endothelial growth factor receptor (Homo sapiens); test: Inhibition of microvessel growth in rat aortic ring at 4 nM; format: functional, tissue-based; conditions: Aorta, target entry is the homologue from another species; summary of the method: as §1

T2 sequence (P17948 whole entry, looked up): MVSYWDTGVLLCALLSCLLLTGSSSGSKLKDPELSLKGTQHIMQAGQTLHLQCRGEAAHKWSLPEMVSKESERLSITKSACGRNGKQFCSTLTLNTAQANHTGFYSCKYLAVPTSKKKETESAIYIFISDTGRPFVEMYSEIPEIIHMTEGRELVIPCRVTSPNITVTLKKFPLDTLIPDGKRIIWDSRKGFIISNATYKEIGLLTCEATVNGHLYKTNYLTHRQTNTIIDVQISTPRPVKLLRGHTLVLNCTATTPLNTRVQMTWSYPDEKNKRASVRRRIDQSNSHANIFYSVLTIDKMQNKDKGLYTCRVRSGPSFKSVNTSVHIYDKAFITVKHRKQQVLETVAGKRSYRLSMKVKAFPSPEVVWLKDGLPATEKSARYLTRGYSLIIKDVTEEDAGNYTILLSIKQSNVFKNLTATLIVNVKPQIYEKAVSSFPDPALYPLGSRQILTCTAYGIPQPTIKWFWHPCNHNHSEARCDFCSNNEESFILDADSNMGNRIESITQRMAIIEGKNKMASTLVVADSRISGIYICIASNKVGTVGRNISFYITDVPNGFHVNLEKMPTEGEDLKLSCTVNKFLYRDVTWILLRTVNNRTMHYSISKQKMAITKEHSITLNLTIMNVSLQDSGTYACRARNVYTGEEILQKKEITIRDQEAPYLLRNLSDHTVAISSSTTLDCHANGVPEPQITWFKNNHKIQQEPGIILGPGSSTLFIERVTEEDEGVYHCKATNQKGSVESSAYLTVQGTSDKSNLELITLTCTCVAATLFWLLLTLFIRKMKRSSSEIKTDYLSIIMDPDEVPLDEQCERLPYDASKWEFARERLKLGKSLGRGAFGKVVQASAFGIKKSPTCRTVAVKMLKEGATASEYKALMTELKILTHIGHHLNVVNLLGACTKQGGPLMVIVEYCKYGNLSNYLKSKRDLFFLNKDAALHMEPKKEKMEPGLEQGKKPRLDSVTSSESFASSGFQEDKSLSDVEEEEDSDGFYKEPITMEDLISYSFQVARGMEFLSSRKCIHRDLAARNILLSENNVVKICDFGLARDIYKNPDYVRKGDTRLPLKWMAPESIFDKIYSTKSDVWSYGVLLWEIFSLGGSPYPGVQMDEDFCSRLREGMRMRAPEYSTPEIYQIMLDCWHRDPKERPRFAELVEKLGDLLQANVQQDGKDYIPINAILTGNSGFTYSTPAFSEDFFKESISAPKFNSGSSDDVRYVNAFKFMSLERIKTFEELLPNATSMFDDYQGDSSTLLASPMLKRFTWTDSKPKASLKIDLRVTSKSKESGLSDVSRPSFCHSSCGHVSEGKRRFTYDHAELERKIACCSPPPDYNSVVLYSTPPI
T2 sequence (P35916 whole entry, looked up): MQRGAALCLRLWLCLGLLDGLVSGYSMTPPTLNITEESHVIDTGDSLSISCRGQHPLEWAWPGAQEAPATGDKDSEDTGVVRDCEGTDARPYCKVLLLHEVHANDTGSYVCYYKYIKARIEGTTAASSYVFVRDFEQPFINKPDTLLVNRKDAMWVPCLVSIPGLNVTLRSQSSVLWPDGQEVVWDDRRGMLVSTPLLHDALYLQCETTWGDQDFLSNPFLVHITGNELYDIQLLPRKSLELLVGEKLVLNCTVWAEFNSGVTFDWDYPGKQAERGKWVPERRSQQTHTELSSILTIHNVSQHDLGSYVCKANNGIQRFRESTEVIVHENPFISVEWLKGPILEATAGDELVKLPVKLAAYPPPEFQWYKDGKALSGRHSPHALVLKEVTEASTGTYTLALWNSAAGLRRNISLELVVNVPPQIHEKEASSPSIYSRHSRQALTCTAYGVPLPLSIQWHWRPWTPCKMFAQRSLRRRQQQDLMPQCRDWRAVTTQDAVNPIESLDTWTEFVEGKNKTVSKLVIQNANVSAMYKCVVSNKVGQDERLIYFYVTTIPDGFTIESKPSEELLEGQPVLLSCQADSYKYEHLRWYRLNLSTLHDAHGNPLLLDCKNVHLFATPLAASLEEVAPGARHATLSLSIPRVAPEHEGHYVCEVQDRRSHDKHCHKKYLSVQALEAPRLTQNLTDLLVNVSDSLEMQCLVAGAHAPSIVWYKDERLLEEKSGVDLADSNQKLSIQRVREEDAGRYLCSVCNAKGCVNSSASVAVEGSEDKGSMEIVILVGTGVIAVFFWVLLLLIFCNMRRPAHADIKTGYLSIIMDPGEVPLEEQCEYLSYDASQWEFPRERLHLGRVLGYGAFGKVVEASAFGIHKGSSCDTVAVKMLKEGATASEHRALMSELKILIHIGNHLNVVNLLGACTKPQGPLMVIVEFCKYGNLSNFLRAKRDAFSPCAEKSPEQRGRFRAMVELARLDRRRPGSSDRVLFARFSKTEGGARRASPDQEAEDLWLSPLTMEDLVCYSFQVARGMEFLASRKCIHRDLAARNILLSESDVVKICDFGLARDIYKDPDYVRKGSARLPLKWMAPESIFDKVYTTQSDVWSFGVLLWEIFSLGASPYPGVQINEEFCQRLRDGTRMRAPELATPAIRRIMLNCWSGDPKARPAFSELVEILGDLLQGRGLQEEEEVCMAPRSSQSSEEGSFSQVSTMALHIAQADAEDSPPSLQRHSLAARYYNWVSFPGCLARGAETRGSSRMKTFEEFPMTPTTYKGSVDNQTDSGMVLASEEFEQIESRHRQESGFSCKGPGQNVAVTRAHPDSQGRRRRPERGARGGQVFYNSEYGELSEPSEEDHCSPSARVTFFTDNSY
T2 sequence (P35968 whole entry, looked up): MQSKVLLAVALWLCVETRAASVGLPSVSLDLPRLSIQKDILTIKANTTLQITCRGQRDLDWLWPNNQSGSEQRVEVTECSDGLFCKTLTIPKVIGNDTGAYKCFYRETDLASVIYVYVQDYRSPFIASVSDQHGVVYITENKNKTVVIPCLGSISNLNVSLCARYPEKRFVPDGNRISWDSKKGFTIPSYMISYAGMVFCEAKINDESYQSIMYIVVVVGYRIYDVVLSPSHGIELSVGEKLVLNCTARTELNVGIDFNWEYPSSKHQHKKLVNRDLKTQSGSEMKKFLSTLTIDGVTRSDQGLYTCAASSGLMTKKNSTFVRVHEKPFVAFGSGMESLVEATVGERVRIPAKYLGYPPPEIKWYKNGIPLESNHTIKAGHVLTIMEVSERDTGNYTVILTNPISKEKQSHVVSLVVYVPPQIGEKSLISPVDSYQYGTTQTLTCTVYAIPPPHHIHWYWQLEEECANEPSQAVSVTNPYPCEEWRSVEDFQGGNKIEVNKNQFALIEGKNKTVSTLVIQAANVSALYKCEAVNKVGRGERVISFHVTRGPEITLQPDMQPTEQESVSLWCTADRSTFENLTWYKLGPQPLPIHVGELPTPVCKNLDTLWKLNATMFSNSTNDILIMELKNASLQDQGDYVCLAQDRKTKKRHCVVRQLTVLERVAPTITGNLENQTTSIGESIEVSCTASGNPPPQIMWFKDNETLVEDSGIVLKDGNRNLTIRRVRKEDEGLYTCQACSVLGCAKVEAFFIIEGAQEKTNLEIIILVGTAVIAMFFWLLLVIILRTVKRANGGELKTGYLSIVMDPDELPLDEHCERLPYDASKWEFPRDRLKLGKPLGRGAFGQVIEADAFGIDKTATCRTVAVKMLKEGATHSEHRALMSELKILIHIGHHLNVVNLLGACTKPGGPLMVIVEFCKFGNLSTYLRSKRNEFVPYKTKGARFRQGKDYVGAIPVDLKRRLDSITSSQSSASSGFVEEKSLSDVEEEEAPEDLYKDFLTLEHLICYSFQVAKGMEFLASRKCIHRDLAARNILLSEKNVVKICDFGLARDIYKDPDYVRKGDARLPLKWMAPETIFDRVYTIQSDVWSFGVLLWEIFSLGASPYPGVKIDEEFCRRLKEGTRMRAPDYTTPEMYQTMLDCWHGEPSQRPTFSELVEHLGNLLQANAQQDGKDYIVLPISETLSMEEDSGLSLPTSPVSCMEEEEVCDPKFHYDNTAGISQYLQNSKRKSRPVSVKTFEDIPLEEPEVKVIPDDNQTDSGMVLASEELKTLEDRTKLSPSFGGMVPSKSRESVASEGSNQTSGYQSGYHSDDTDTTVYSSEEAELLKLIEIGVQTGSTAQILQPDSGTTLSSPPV
T1 sequence (P35968 whole entry): as the sequence (P35968 whole entry, looked up) above
Sequence of Vascular endothelial growth factor receptor 1 (Homo sapiens) (P17948 whole entry): as the sequence (P17948 whole entry, looked up) above
Sequence of Vascular endothelial growth factor receptor 3 (Homo sapiens) (P35916 whole entry): as the sequence (P35916 whole entry, looked up) above
Sequence of Cyclin-dependent kinase 1/cyclin B1 (P06493 whole entry): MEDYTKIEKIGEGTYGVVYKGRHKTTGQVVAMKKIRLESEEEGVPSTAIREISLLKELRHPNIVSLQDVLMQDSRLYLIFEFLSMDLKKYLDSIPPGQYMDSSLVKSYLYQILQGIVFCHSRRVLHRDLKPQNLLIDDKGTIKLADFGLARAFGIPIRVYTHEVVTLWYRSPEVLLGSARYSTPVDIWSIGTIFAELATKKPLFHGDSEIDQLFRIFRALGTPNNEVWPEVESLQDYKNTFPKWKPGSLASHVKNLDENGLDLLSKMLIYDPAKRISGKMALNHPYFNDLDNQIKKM
Sequence of Cyclin-dependent kinase 1/cyclin B1 (P14635 whole entry, further chain): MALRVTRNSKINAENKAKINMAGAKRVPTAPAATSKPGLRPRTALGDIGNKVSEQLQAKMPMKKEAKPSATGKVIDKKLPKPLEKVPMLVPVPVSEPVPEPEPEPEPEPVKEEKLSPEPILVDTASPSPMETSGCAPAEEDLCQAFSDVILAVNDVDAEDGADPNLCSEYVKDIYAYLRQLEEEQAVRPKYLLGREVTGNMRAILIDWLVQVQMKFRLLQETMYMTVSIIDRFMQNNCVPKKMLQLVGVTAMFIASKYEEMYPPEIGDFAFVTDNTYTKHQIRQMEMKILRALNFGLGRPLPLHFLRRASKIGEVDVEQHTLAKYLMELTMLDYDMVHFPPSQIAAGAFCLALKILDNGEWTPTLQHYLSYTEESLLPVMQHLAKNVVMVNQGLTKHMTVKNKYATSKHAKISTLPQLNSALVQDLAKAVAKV

Row | SMILES | inhibition [1] [%] | inhibition [2] [%] | inhibition [3] [%] | Activity (SVR) | IC50 [4] [nM] | IC50 [5] [nM] | inhibition [6] [%] | inhibition [7] [%] | inhibition [8] [%] | inhibition [9] [%] | inhibition [10] [%] | inhibition [11] [%]
1 | Cn1cc(/C=C2\C(=O)N(c3ccccc3)N=C2c2cnccn2)c2ccccc21 | 23 | – | – | – | – | – | – | – | – | – | – | –
2 | Cn1cc(/C=C2\C(=O)NN=C2c2nccs2)c2cc3c(cc21)OCO3 | – | 44 | 13 | Active | > 100000 | 32 | 66 | 90 | 63 | 25 | 75 | 55
3 | Cn1cc(CC2C(=O)NN=C2c2nccs2)c2ccccc21 (stereo not drawn) | 5 | – | – | – | – | – | – | – | – | – | – | –
